Bioassay records: PubChem BioAssay, SRMLSC
HCT116 bCat-KO – primary screen for growth suppressors in beta-catenin knockout HCT116 cells (colon tumor, human); HCT116 beta-catenin knockout viability, CellTiter-Glo, 60 h; hits give low values; actives 1.5% (n = 140,000); viability, % at 10 µM; AID 818, 2007;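 active means viability at or under a set limit, the compound median less 4 SD, cut at about 6% in these data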;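 further: 0% = Hyamine 1622 control at 20 µM and 100% = untreated cell control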
HUVEC prolif 384 – inhibitors of HUVEC proliferation, primary screen, cell-based, 384-well; CellTiter-Glo luminescence, 72 h; hits give low values; viability, % at 10 µM (by protocol); actives 1.1% (n = 86,000); AID 648, 2007;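 active means viability at or below 30%; inactive means viability above 30%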;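 further: 100% = median luminescence of DMSO-only cell control wells on each plate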
H69AR inhibit – proliferation blockers of H69AR lung cancer cells, primary screen, cell-based, human, 86K library; actives 6% (n = 85,000); viability, % at 10 µM; AID 598, 2007; H69AR lung tumor viability, ATP luminescence, 72 h; hits give low values;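 active means viability at or below 40%; inactive means viability above 40%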;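 further: multidrug resistant small cell line overexpressing MRP-1 efflux transporter; 100% = mean luminescence of untreated control wells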
Fibroblast inh – antiproliferative effect on LL 47 fibroblasts – human, LL 47 cells, CellTiter-Glo luminescence, primary screen | LL 47 human lung fibroblast viability, ATP luminescence; hits give low values | viability, % at 10 µM | actives 1.1% (n = 85,000) | AID 719, 2007;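 active means viability at or below 50% in the single dose screen; inactive means viability above 50%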;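 further: compound exposure lasted 72 h before the ATP readout; 100% = median luminescence of untreated cell-only wells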
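material = human LL 47 lung fibroblast cells | dosing = compounds added from tenfold dosing solution, 0.1% DMSO final | timing = overnight cell rest, 72 h compound treatment at 37 °C | measured by = CellTiter-Glo luminescence measuring cellular ATP | evaluation = % viability versus median cells-only luminescence | control set = cell-only wells, no compound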
HCT116 PTEN-null – growth suppression of PTEN-null HCT116, primary screen, cell-based, CellTiter-Glo | HCT116 PTEN-null viability, 60 h; hits give low values | viability, % at 10 µM | actives 1.2% (n = 140,000) | AID 827, 2007;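 active means viability at or below a set limit, 4 SD under the median of all tested compounds, cut at about 3.7% in these data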;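 further: PTEN knockout HCT116 line with beta catenin targeted HCT116 as companion control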
Starred values were filed as active, the others as inactive; · = no result given. The sample as a whole holds a higher share of hits than the screen did.

SMILES	HCT116 bCat-KO	HUVEC prolif 384	H69AR inhibit	Fibroblast inh	HCT116 PTEN-null
COc1ccccc1CNC(=O)c1c(N)n(CCCN2CCOCC2)c2nc3ccccc3nc12	11	·	·	·	8
O=Cc1ccc2noc(-c3ccc(Cl)cc3)c2c1	31	81	39*	105	23
CC(C)CCNC(=O)CO/N=C/c1ccccc1OC(F)F	95	·	·	·	96
CC(Oc1ccc(Cl)cc1Cl)c1nc(-c2ccc(NC(=O)c3cccnc3)cc2)no1 (stereo unspecified)	15	72	6.3*	87	11
N#Cc1ccccc1Cn1c(=O)n(Cc2ccc(C(=O)NCc3ccco3)cc2)c(=O)c2ccccc21	20	26*	12*	53	19
Cc1cc(Nc2nc3ccccc3nc2Cl)n(-c2ccccc2)n1	21	47	36*	78	15
CCCSc1cc(NCCOC(C)=O)c([N+](=O)[O-])c2nonc12	91	·	·	·	89
CCOc1ccc(NS(=O)(=O)c2ccc(NC(=O)[C@@H]3CCCC[C@@H]3C(=O)O)cc2)cc1	91	·	·	·	91
CCCCn1c(CNC(=O)CCC)nc2ccccc21	90	102	103	107	84
COc1cccc(NC(=S)NC2CC(C)(C)NC(C)(C)C2)c1	84	·	·	·	95
O=C(Nc1cccnc1)c1ccc(Oc2ccccc2)cc1	83	98	95	11*	91
CN(C)C(=O)CSc1cccc2cccnc12	4.3*	72	0.6*	40*	6
COc1ccc(Cl)cc1NC(=O)Cc1c(F)cccc1Cl	92	·	·	·	93
CCc1ccc(C2=CC(c3cc(Br)ccc3F)n3ncnc3N2)cc1 (stereo unspecified)	79	58	18*	58	98
CCCS(=O)(=O)C(=C(Nc1ccccc1)Nc1ccccc1)S(=O)(=O)CCC	94	82	30*	96	90
CCOC(=O)C1=C(C)NC(=O)NC1c1c(C)nn(-c2ccccc2)c1Cl (stereo unspecified)	94	89	81	97	107
CN(C(=O)COC(=O)c1cc(NS(=O)(=O)c2cc([N+](=O)[O-])ccc2Cl)ccc1O)C1CCCCC1	76	·	·	·	78
COc1ccc(S(=O)(=O)Nc2ccccc2OC)cc1NC(=O)CC1CC2CCC1C2 (stereo unspecified)	55	·	·	·	63
Cc1ccc(S(=O)(=O)N(CCC(=O)O)Cc2ccc(Cl)cc2)cc1	85	86	94	95	91
CC(Oc1ccc(Cl)cc1Cl)c1nc(-c2ccc(NC(=O)c3ccncc3)cc2)no1 (stereo unspecified)	12	50	25*	82	15
O=C(NCCc1nc(-c2ccccc2)cs1)c1ccc(Br)cc1	88	·	·	·	88
O=S(=O)(Nc1nc2ccccc2nc1NCc1ccco1)c1ccc(Cl)cc1	76	84	89	91	76
Cc1nc(SCC(=O)Nc2ccccc2)c2oc3ccccc3c2n1	87	47	12*	91	94
CCCNC(=S)Nc1ccc2nc(-c3ccccn3)c(-c3ccccn3)nc2c1	96	·	·	·	89
Clc1ccc(OCCCNCc2ccccc2)c(Br)c1	1.2*	·	·	·	1.7*
SMILES	HCT116 bCat-KO	HUVEC prolif 384	H69AR inhibit	Fibroblast inh	HCT116 PTEN-null
c1ccc2[nH]c3cc4ncnc4cc3nc2c1	63	·	·	·	78
CCn1cc(C(=O)NCc2cccc(F)c2)c(=O)c2cc(F)c(N3CCN(C(=O)c4ccco4)CC3)cc21	44	63	16*	89	33
Cc1ccc(CNc2cc(-c3nn4c(C)nnc4s3)ccc2C)s1	92	36	59	62	98
Cc1ccc(CNc2nc3ccccc3n3nnnc23)cc1	96	89	30*	100	87
CC1(C(=O)N/N=C/c2ccc([N+](=O)[O-])o2)CC1(Br)Br (stereo unspecified)	2.6*	·	·	·	2.5*
Cc1sc2nc(CN3CCC(C)CC3)nc(Cl)c2c1C	0.9*	·	·	·	0.8*
CCC(C)NS(=O)(=O)c1ccc(S(=O)(=O)N(CCc2ccc(OC)c(OC)c2)Cc2cccs2)cc1 (stereo unspecified)	48	·	·	·	46
CCCCC(=O)Nc1cccc(C(=O)N/N=C/c2ccc(OC)cc2OC)c1	105	·	·	·	106
CN(C)S(=O)(=O)c1ccc(Cl)c(NC(=O)COc2ccccc2[N+](=O)[O-])c1	91	·	·	·	98
COc1ccc(-n2nc(C(=O)Nc3ccc4c(c3)OCO4)c3ccccc3c2=O)c(OC)c1	11	72	7.0*	94	20
COC(=O)c1ccc(C(=O)OC)c(NC(=S)N2CCCC(C)C2)c1 (stereo unspecified)	103	·	·	·	104
Cc1ccc(NCC(=O)N/N=C\C(Br)=C\c2ccccc2)cc1	2.6*	100	74	100	2.7*
CCc1cc(=O)oc2cc3occ(-c4ccc(OC)c(F)c4)c3cc12	4.2*	·	·	·	2.7*
O=C(Nc1nc2ccccc2[nH]1)c1ccccc1	51	68	32*	68	59
COc1ccccc1NC(c1cccnc1)c1ccc2cccnc2c1O (stereo unspecified)	49	·	·	·	49
CCCCCCCOC(=O)C[N+](C)(C)CCOC1CC2CCC1(C)C2(C)C (stereo unspecified)	1.6*	·	·	·	1.3*
CCOc1ccc(NS(=O)(=O)c2ccc(NS(=O)(=O)c3ccccc3)cc2)cc1	90	83	63	93	93
CCn1cc(C(=O)NCc2ccco2)c(=O)c2cc(S(=O)(=O)N3CCC(C)CC3)ccc21	54	44	68	92	62
COc1ccc(-c2cc(-c3ccccc3O)[nH]n2)cc1OC	57	52	59	79	52
CCCCCOc1ccc(Br)cc1/C(C)=N/NC1=NCCN1	3.1*	6.4*	2.3*	93	4
CCOc1cc(C(=O)N2CCN(c3ccc(C(C)=O)cc3)CC2)cc(OCC)c1OCC	86	93	38*	100	95
Cc1nc2ccc(S(=O)(=O)NC(C(=O)Nc3nccs3)C(C)C)cc2s1 (stereo unspecified)	93	98	95	98	91
